Vif inh: blocks HIV Vif function. HEK293T cells, Vif self-association by quenched fluorescence, imaging, 24 h. inhibition, % at 7.49 µM. 0.35% of 340,000 active. AID 602346; in the data active = inhibition above about 50%, passing the limit was not always enough
SR-BI DiI-HDL act: SR-BI HDL lipid transfer activation; CHO ldlA[mSR-BI] cells, DiI-HDL uptake fluorescence, 3 h; 100 = double the neutral-control signal; AID 504775; activation, % at 12.5 µM; 0.096% of 320,000 active;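 active = mean replicate activation of at least 60% and every replicate at or above 60%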;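 also: 0% = median plate neutral-control signal and 100% = twice that signal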
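System: CHO ldlA[mSR-BI] cells / Medium: HEPES-buffered (25 mM, pH 7.4) F12 plus 0.5% BSA / Probe or stimulus: labelled HDL, 10 µg/mL / Doses: single compound concentration, delivered by pin transfer / Schedule: 3 h, 37 °C / Measured by: DiI fluorescence, bottom read / Measure: cell-associated DiI fluorescence as measure of HDL uptake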
C2C12 statin: protects C2C12 myotubes from simvastatin toxicity; ATP luminescence, 48 h; scaled: DMSO 0, geranylgeraniol control 100; rescue of ATP level, % at 7.49 µM; 0.78% of 330,000 active; AID 602340;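 active = mean ATP rescue above about 67%, or every replicate alone reaching that limit, limit read from the data, passing the limit was not always enough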;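 also: myotubes were challenged with 10 µM simvastatin during compound exposure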
SR-BI DiI inh: mouse SR-BI HDL lipid transfer inhibition; ldlA[mSR-BI] CHO cells, DiI-HDL uptake fluorescence, 3 h; Q61009; 0.96% of 320,000 active; AID 488896; inhibition, % at 12.5 µM;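 active = mean replicate inhibition of at least 70% and a set share of replicates each scoring 70 or more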;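 also: 0% = median of neutral control wells and 100% = median of positive control wells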
Target sequence (Q61009 whole entry, looked up): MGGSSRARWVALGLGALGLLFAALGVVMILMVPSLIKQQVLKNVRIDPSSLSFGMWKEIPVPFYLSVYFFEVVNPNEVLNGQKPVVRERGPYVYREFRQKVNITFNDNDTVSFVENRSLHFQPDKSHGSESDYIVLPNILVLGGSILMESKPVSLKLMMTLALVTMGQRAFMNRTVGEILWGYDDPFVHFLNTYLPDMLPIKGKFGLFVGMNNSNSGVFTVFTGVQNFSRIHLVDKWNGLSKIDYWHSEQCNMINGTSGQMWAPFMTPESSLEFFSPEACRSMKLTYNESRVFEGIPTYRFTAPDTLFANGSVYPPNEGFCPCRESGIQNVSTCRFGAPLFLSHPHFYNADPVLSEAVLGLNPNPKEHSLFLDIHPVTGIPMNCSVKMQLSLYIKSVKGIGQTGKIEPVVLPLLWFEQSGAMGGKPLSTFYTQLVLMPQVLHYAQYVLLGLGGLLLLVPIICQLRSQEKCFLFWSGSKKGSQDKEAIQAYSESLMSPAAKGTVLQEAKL
* = called active by the depositor; / = no result shown. An excerpt weighted towards active compounds, which were near 1.7% of everything screened.

SMILES	Vif inh	SR-BI DiI-HDL act	C2C12 statin	SR-BI DiI inh
Cc1ccc(-c2nnc(N3CCN(C(=O)CN4C(=O)c5ccccc5C4=O)CC3)c3ccccc23)cc1	3	-27	-4	27
CO[C@H]1CN(C)C(=O)c2cc(NC(=O)Nc3cc(Cl)cc(Cl)c3)ccc2OC[C@@H](C)NC[C@H]1C	/	/	-124	/
O=C(C[C@@H]1CC[C@@H]2[C@H](COC[C@@H](O)CN2Cc2ccncc2)O1)NCc1ccccc1Cl	/	/	3	/
COc1ccc(NC(=O)CCn2c(=O)c3cccn3c3ccccc32)cc1	6	-52	10	52
COc1ccc(Br)cc1/C=N/NC(=O)c1cc(OC)c(OC)c(OC)c1	-5	-75	/	75*
CO[C@@H]1CN(C)C(=O)c2ccc(NS(=O)(=O)c3ccccc3F)cc2OC[C@@H](C)NC[C@H]1C	/	/	-14	/
COc1ccc(O)c(/C=N/Nc2nc(C)cc(-c3ccccc3)n2)c1	-16	-88	-33	88*
CCOC(=O)c1c(NC(C)=O)sc2c(OCCN(CC)CC)c(Br)ccc12	-8	-39	/	39
CCOc1ccccc1NC(=O)N1CCCC1C(=O)NCc1cccs1 (configuration not stated)	-12	-4	2	4
COC(=O)c1cccc(NC(=O)CSc2nnc(-c3ccco3)o2)c1	58*	/	5	/
Cc1ccc(S(=O)(=O)Nc2ccc3c(c2)CC(=O)N([C@H](C)CO)C[C@H](C)[C@@H](CN(C)C(=O)NC(C)C)O3)cc1	/	/	28	/
Cc1nnc2n(-c3ccccc3)c(=O)c3c4c(sc3n12)COC(C)(C)C4	1	27	105*	-27
COc1ccc2c(c1)CCc1cc(C(=O)N3CCN(c4ccc(N5CCOCC5)nn4)CC3)sc1-2	-13	-77	-27	77*
COc1ccc(C(=O)Nc2ccc(N3CCN(C(=O)C(C)C)CC3)cc2)cc1[N+](=O)[O-]	64*	-46	3	46
Cc1cc(C)cc(N(C(=O)c2csnn2)C(C(=O)NC2CCCCC2)c2ccccn2)c1 (configuration not stated)	-14	/	9	/
O=C(C[C@@H]1CC[C@H]2[C@@H](COC[C@@H](O)CN2S(=O)(=O)c2ccccc2)O1)N1CCc2ccccc2C1	/	/	7	/
Nc1nonc1C(=O)N/N=C/c1cc(Br)ccc1O	/	-138	/	138*
O=[N+]([O-])c1cccc(-c2cc(-c3cc(Br)ccc3O)[nH]n2)c1	24	-86	-56	86*
CS(=O)(=O)N(CC(=O)NCc1ccco1)c1ccc(OCc2ccccc2)cc1	-3	-1	123*	1
CC(CCc1ccccc1)NC(=O)C1CCCN(C(=O)c2cc3sccc3n2C)C1 (configuration not stated)	-7	-80	28	80*
CCc1nnc(SCC(=O)Nc2ccc(C(C)=O)cc2)nc1CC	1	-17	113*	17
C[n+]1cccc(CNC(=O)/C=N/O)c1	-3	27	112*	-27
O=C(N/N=C/c1ccc[nH]1)c1ccc(COc2cccc3cccnc23)cc1	-6	-60	-105	60
C[C@@H]1CN([C@@H](C)CO)C(=O)Cc2cc(NC(=O)Nc3ccc4c(c3)OCO4)ccc2O[C@H]1CN(C)Cc1ccncc1	/	/	-8	/
COc1cccc(C(=O)N2N=C(c3ccccn3)CC2(O)C(F)(F)F)c1 (configuration not stated)	-3	241*	/	-240
SMILES	Vif inh	SR-BI DiI-HDL act	C2C12 statin	SR-BI DiI inh
N#CC(c1cccc(Cl)c1)c1ccc2c(C(F)(F)F)cc(C(F)(F)F)nc2n1 (configuration not stated)	-4	-117	/	117*
C=C(CN(C)C)C(=O)c1cc(C)ccc1C	7	-81	/	81*
CC1CCCC/C1=N\NC(=S)Nc1ccccc1 (configuration not stated)	66*	11	9	-11
C[C@H]1CN([C@@H](C)CO)S(=O)(=O)c2ccc(C3=CCCC3)cc2O[C@H]1CN(C)C	/	/	6	/
Cc1cccc(/C=N/NC(=O)c2c(-c3ccccc3)noc2C)c1O	5	-102	5	102*
COc1ccc(/C=N/Nc2nc(C)cc(-c3ccccc3)n2)c(OC)c1	-10	-74	-4	74*
CCC(=O)Nc1ccc2c(c1)C(=O)N(C)[C@@H]1CC[C@H](CC(=O)NCCc3ccccc3)O[C@@H]1CO2	/	/	-1	/
Cc1ccc(-n2nnnc2SCC(=O)N2CCCCC2)cc1	8	7	-1	-7
Cc1oc(C(C)(C)C)cc1C(=O)Nc1ccc2c(c1)OCO2	32	/	-17	/
CCCCn1c(N)c(N(CC)C(=O)c2cc(CC)c(C)s2)c(=O)[nH]c1=O	55*	33	/	-33
C[C@H](CO)N1C[C@H](C)[C@@H](CN(C)C(=O)c2cnccn2)Oc2ncc(C#CCN(C)C)cc2C1=O	/	/	6	/
Cc1nn(-c2ccccc2)c(C)c1/C=N/NC(=O)c1cc(-c2ccc(Br)s2)[nH]n1	-19	-71	-3	71*
COc1ccc(/C=N/NC(=O)c2cc(-c3cccnc3)nc3ccccc23)c(OC)c1	-1	-74	/	74*
O=C(NC1CCCc2ccccc21)c1ccccc1Br (configuration not stated)	60*	-4	19	4
CO[C@@H]1CN(C)C(=O)c2cc(NC(=O)Nc3ccccc3F)ccc2OC[C@H](C)N(C)C[C@H]1C	/	/	0	/
C[C@H](O)C#Cc1cnc2c(c1)C(=O)N([C@H](C)CO)C[C@@H](C)[C@H](CN(C)C(=O)Cc1ccncc1)O2	/	/	4	/
O=C1Nc2ccccc2N(O)N1c1ccc(Cl)cc1	-4	19	/	-19
COc1cccc(/C=c2\s/c(=C/C(=O)c3ccc(C)cc3)[nH]c2=O)c1OC	11	-9	/	10
C[C@@H]1CN([C@H](C)CO)C(=O)c2cc(NC(=O)C3CCCCC3)ccc2O[C@@H](C)CCCCO[C@@H]1CN(C)Cc1ccc2c(c1)OCO2	/	/	-61	/

From PubChem
